# Test results taken from ChEMBL document CHEMBL1629686, “Substrate selectivity and a novel role in inhibitor discrimination by residue 237 in the KPC-2 beta-lactamase” (Antimicrob Agents Chemother, 2010).
# B1: Carbapenem-hydrolyzing beta-lactamase KPC (Klebsiella pneumoniae), Q9F663 (protein)
# chain: MSLYRRLVLLSCLSWPLAGFSATALTNLVAEPFAKLEQDFGGSIGVYAMDTGSGATVSYRAEERFPLCSSFKGFLAAAVLARSQQQAGLLDTPIRYGKNALVPWSPISEKYLTTGMTVAELSAAAVQYSDNAAANLLLKELGGPAGLTAFMRSIGDTTFRLDRWELELNSAIPGDARDTSSPRAVTESLQKLTLGSALAAPQRQQFVDWLKGNTTGNHRIRAAVPADWAVGDKTGTCGVYGTANDYAVVWPTGRAPIVLAVYTRAPNKDDKHSEAVIAAAARLALEGLGVNGQ
# Tests used:
# Klebsiella pneumoniae [1] = assay: Selectivity index, Ratio of Kcat/Km for Klebsiella pneumoniae 1534 beta-lactamase KPC-2 T237S mutant to ratio of Kcat/Km for Klebsiella pneumoniae 1534 beta-lactamase KPC-2 by spectrophotometric analysis
# Procedure, shortened: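 Kinetics used purified enzymes in 10 mM PBS, pH 7.4, room temperature, with 10 nM enzyme and substrate in excess. Km and Vmax came from a Michaelis-Menten fit. kcat/Km of the variant was compared with wild type as ΔΔG = −RT ln of the kcat/Km ratio.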
# Klebsiella pneumoniae [2] = assay: Antimicrobial activity against Klebsiella pneumoniae 1534 expressing beta-lactamase KPC-2 by agar dilution method; assay type: functional
# Procedure, shortened: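 MICs were determined by LB agar dilution following CLSI criteria, with a Steers replicator. […] Piperacillin-tazobactam was kept at an 8:1 ratio.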
# Klebsiella pneumoniae [3] = assay: Activity of Klebsiella pneumoniae 1534 beta-lactamase KPC-2 T237S mutant by spectrophotometric analysis
# Procedure, shortened: (§1)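 Purified KPC-2 variant enzymes (periplasmic lysate from E. coli, preparative isoelectric focusing). Hydrolysis followed by diode-array spectrophotometry in 10 mM PBS, pH 7.4, room temperature. Enzyme at 10 nM with substrate in molar excess for pseudo-first-order conditions. Vmax and Km came from a nonlinear least-squares Michaelis-Menten fit.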
# Klebsiella pneumoniae [4] = assay: Activity of Klebsiella pneumoniae 1534 beta-lactamase KPC-2 T237A mutant by spectrophotometric analysis; procedure, shortened: as §1
# Escherichia coli [5] = assay: Antimicrobial activity against Escherichia coli DH10B harboring beta-lactamase KPC-2 T237W mutant by agar dilution method; assay type: functional; details: K-12 DH10B
# Procedure, shortened: (§2)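 LB agar dilution MICs followed CLSI criteria, with inocula applied by Steers replicator. […] Piperacillin-tazobactam was tested at an 8:1 ratio. Wild-type and mutant blaKPC-2 were carried on pBC SK(+), or wild type on pBR322-catI, in E. coli DH10B.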
# Escherichia coli [6] = assay: Antimicrobial activity against Escherichia coli DH10B harboring beta-lactamase KPC-2 T237S mutant by agar dilution method; assay type: functional; details: K-12 DH10B; procedure, shortened: as §2
# Escherichia coli [7] = assay: Antimicrobial activity against Escherichia coli DH10B harboring plasmid pBR322-catI carrying beta-lactamase KPC-2 by agar dilution method; assay type: functional; details: K-12 DH10B; procedure, shortened: as §2
# Escherichia coli [8] = assay: Antimicrobial activity against Escherichia coli DH10B harboring plasmid pBC SK(+) carrying wild type beta-lactamase KPC-2 by agar dilution method; assay type: functional; details: K-12 DH10B; procedure, shortened: as §2
# Escherichia coli [9] = assay: Antimicrobial activity against Escherichia coli DH10B harboring beta-lactamase KPC-2 T237D mutant by agar dilution method; assay type: functional; details: K-12 DH10B; procedure, shortened: as §2
# Klebsiella pneumoniae [10] = assay: Ratio of Kcat/Km for Klebsiella pneumoniae 1534 beta-lactamase KPC-2 T237S mutant by spectrophotometric analysis; procedure, shortened: as §1
# Klebsiella pneumoniae [11] = assay: Ratio of Kcat/Km for Klebsiella pneumoniae 1534 beta-lactamase KPC-2 T237A mutant by spectrophotometric analysis; procedure, shortened: as §1
# Escherichia coli [12] = assay: Antimicrobial activity against Escherichia coli DH10B harboring beta-lactamase KPC-2 T237M mutant by agar dilution method; assay type: functional; details: K-12 DH10B; procedure, shortened: as §2
# Escherichia coli [13] = assay: Antimicrobial activity against Escherichia coli DH10B harboring beta-lactamase KPC-2 T237N mutant by agar dilution method; assay type: functional; details: K-12 DH10B; procedure, shortened: as §2
# Escherichia coli [14] = assay: Antimicrobial activity against Escherichia coli DH10B harboring beta-lactamase KPC-2 T237R mutant by agar dilution method; assay type: functional; details: K-12 DH10B; procedure, shortened: as §2
# Escherichia coli [15] = assay: Antimicrobial activity against Escherichia coli DH10B harboring beta-lactamase KPC-2 T237E mutant by agar dilution method; assay type: functional; details: K-12 DH10B; procedure, shortened: as §2
# Escherichia coli [16] = assay: Antimicrobial activity against Escherichia coli DH10B harboring beta-lactamase KPC-2 T237F mutant by agar dilution method; assay type: functional; details: K-12 DH10B; procedure, shortened: as §2
# Escherichia coli [17] = assay: Antimicrobial activity against Escherichia coli DH10B harboring beta-lactamase KPC-2 T237Y mutant by agar dilution method; assay type: functional; details: K-12 DH10B; procedure, shortened: as §2
# Escherichia coli [18] = assay: Antimicrobial activity against Escherichia coli DH10B by agar dilution method; assay type: functional; details: K-12 DH10B; procedure, shortened: as §2
# Escherichia coli [19] = assay: Antimicrobial activity against Escherichia coli DH10B harboring beta-lactamase KPC-2 T237L mutant by agar dilution method; assay type: functional; details: K-12 DH10B; procedure, shortened: as §2
# Escherichia coli [20] = assay: Antimicrobial activity against Escherichia coli DH10B harboring beta-lactamase KPC-2 T237A mutant by agar dilution method; assay type: functional; details: K-12 DH10B; procedure, shortened: as §2
# Escherichia coli [21] = assay: Antimicrobial activity against Escherichia coli DH10B harboring plasmid […] by agar dilution method; assay type: functional; details: K-12 DH10B; procedure, shortened: as §2
# Escherichia coli [22] = assay: Antimicrobial activity against Escherichia coli DH10B harboring beta-lactamase KPC-2 T237C mutant by agar dilution method; assay type: functional; details: K-12 DH10B; procedure, shortened: as §2
# Escherichia coli [23] = assay: Antimicrobial activity against Escherichia coli DH10B harboring beta-lactamase KPC-2 T237K mutant by agar dilution method; assay type: functional; details: K-12 DH10B; procedure, shortened: as §2
# Escherichia coli [24] = assay: Antimicrobial activity against Escherichia coli DH10B harboring beta-lactamase KPC-2 T237P mutant by agar dilution method; assay type: functional; details: K-12 DH10B; procedure, shortened: as §2
# Escherichia coli [25] = assay: Antimicrobial activity against Escherichia coli DH10B harboring beta-lactamase KPC-2 T237H mutant by agar dilution method; assay type: functional; details: K-12 DH10B; procedure, shortened: as §2
# Escherichia coli [26] = assay: Antimicrobial activity against Escherichia coli DH10B harboring beta-lactamase KPC-2 T237I mutant by agar dilution method; assay type: functional; details: K-12 DH10B; procedure, shortened: as §2
# Escherichia coli [27] = assay: Antimicrobial activity against Escherichia coli DH10B harboring beta-lactamase KPC-2 T237Q mutant by agar dilution method; assay type: functional; details: K-12 DH10B; procedure, shortened: as §2
# Escherichia coli [28] = assay: Antimicrobial activity against Escherichia coli DH10B harboring beta-lactamase KPC-2 T237V mutant by agar dilution method; assay type: functional; details: K-12 DH10B; procedure, shortened: as §2
# Escherichia coli [29] = assay: Antimicrobial activity against Escherichia coli DH10B harboring beta-lactamase KPC-2 T237G mutant by agar dilution method; assay type: functional; details: K-12 DH10B; procedure, shortened: as §2
# [30] = Inhibition of Klebsiella pneumoniae 1534 beta-lactamase KPC-2 T237S mutant by competitive assay
# Procedure, shortened: (§3)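 Direct competition assay at steady state with purified enzyme at 10 nM. Inhibitor was varied from 5 μM to 5 mM, with nitrocefin 100 μM final as reporter substrate. 1/v0 was plotted against [I], and Ki(observed) was taken as y-intercept divided by slope. This was corrected by 1 + [S]/Km(nitrocefin).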
# Klebsiella pneumoniae [31] = assay: Ratio of Ki for Klebsiella pneumoniae 1534 beta-lactamase KPC-2 T237A mutant to Ki for wild type Klebsiella pneumoniae beta-lactamase KPC-2 by competitive assay
# [32] = Inhibition of Klebsiella pneumoniae 1534 beta-lactamase KPC-2 T237A mutant by competitive assay; procedure, shortened: as §3
# Klebsiella pneumoniae [33] = assay: Ratio of Ki for Klebsiella pneumoniae 1534 beta-lactamase KPC-2 T237S mutant to Ki for Klebsiella pneumoniae wild type beta-lactamase KPC-2 by competitive assay; procedure, shortened: as §3
# [34] = substrate: C[C@@H](O)[C@H]1C(=O)N2C(C(=O)O)=C(SCCNC=N)C[C@H]12; assay: (§4) Activity of Klebsiella pneumoniae 1534 beta-lactamase KPC-2 by spectrophotometric analysis
# Procedure, shortened: (§5)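 Purified KPC-2 was expressed in E. coli (DH10B or IPTG-induced Origami2 DE3 pLys), released by periplasmic lysis, and purified by preparative isoelectric focusing. It was assayed at 10 nM in 10 mM PBS pH 7.4 at room temperature, with substrate in molar excess for pseudo-first-order conditions. Hydrolysis was read on a diode-array spectrophotometer, and Vmax and Km came from nonlinear least-squares Michaelis-Menten fits.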
# [35] = substrate: CO/N=C(\C(=O)N[C@@H]1C(=O)N2C(C(=O)O)=C(COC(C)=O)CS[C@H]12)c1csc(N)n1; assay: as §4; procedure, shortened: as §5
# [36] = substrate: CC(=O)OCC1=C(C(=O)O)N2C(=O)[C@@H](NC(=O)Cc3cccs3)[C@H]2SC1; assay: as §4; procedure, shortened: as §5
# [37] = substrate: O=C(Cc1cccs1)N[C@@H]1C(=O)N2C(C(=O)O)=C(/C=C/c3ccc([N+](=O)[O-])cc3[N+](=O)[O-])CS[C@H]12; assay: as §4; procedure, shortened: as §5
# [38] = substrate: CCN1CCN(C(=O)N[C@@H](C(=O)N[C@@H]2C(=O)N3[C@@H]2SC(C)(C)[C@@H]3C(=O)O)c2ccccc2)C(=O)C1=O; assay: as §4; procedure, shortened: as §5
# [39] = substrate: C[C@@H](O)[C@H]1C(=O)N2C(C(=O)O)=C(SCCNC=N)C[C@H]12; assay: (§6) Ratio of Kcat/Km for Klebsiella pneumoniae 1534 beta-lactamase KPC-2 by spectrophotometric analysis; procedure, shortened: as §5
# [40] = substrate: CO/N=C(\C(=O)N[C@@H]1C(=O)N2C(C(=O)O)=C(COC(C)=O)CS[C@H]12)c1csc(N)n1; assay: as §6; procedure, shortened: as §5
# [41] = substrate: CC(=O)OCC1=C(C(=O)O)N2C(=O)[C@@H](NC(=O)Cc3cccs3)[C@H]2SC1; assay: as §6; procedure, shortened: as §5
# [42] = substrate: O=C(Cc1cccs1)N[C@@H]1C(=O)N2C(C(=O)O)=C(/C=C/c3ccc([N+](=O)[O-])cc3[N+](=O)[O-])CS[C@H]12; assay: as §6; procedure, shortened: as §5
# [43] = substrate: CCN1CCN(C(=O)N[C@@H](C(=O)N[C@@H]2C(=O)N3[C@@H]2SC(C)(C)[C@@H]3C(=O)O)c2ccccc2)C(=O)C1=O; assay: as §6; procedure, shortened: as §5
molecule,measurement,setting,value
C[C@@H](O)[C@H]1C(=O)N2C(C(=O)O)=C(SCCNC=N)C[C@H]12 [IMIPENEM ANHYDROUS],fold change (FC),Klebsiella pneumoniae [1],2.7
same,MIC,Klebsiella pneumoniae [2],8 µg/mL
same,Km,Klebsiella pneumoniae [3],21 µM
same,kcat,Klebsiella pneumoniae [3],21 s⁻¹
same,Km,Klebsiella pneumoniae [4],31 µM
same,kcat,Klebsiella pneumoniae [4],6.8 s⁻¹
same,MIC,Escherichia coli [5],0.25 µg/mL
same,MIC,Escherichia coli [6],1 µg/mL
same,MIC,Escherichia coli [7],8 µg/mL
same,MIC,Escherichia coli [8],0.5 µg/mL
same,MIC,Escherichia coli [9],0.25 µg/mL
same,kcat/Km,Klebsiella pneumoniae [10],1e+06 M⁻¹ s⁻¹
same,kcat/Km,Klebsiella pneumoniae [11],220000 M⁻¹ s⁻¹
C[C@@H](O)[C@H]1C(=O)N2C(C(=O)O)=C(S[C@@H]3CN[C@H](C(=O)N(C)C)C3)[C@H](C)[C@H]12 [MEROPENEM],MIC,Escherichia coli [12],0.06 µg/mL
same,MIC,Escherichia coli [13],0.06 µg/mL
same,MIC,Escherichia coli [14],0.06 µg/mL
same,MIC,Escherichia coli [15],0.06 µg/mL
same,MIC,Escherichia coli [16],0.06 µg/mL
same,MIC,Klebsiella pneumoniae [2],4 µg/mL
same,MIC,Escherichia coli [17],0.06 µg/mL
same,MIC,Escherichia coli [18],0.06 µg/mL
same,MIC,Escherichia coli [19],0.06 µg/mL
same,MIC,Escherichia coli [20],0.06 µg/mL
same,MIC,Escherichia coli [21],0.06 µg/mL
same,MIC,Escherichia coli [22],0.06 µg/mL
same,MIC,Escherichia coli [23],0.06 µg/mL
same,MIC,Escherichia coli [24],0.06 µg/mL
same,MIC,Escherichia coli [5],0.06 µg/mL
same,MIC,Escherichia coli [25],0.06 µg/mL
same,MIC,Escherichia coli [6],0.5 µg/mL
same,MIC,Escherichia coli [7],2 µg/mL
same,MIC,Escherichia coli [8],0.25 µg/mL
same,MIC,Escherichia coli [26],0.06 µg/mL
same,MIC,Escherichia coli [9],0.06 µg/mL
same,MIC,Escherichia coli [27],0.06 µg/mL
same,MIC,Escherichia coli [28],0.06 µg/mL
same,MIC,Escherichia coli [29],0.06 µg/mL
CC1(C)[C@H](C(=O)O)N2C(=O)C[C@H]2S1(=O)=O [SULBACTAM],Ki,[30],97 µM
same,fold change (FC),Klebsiella pneumoniae [31],4.2
same,Ki,[32],703 µM
same,fold change (FC),Klebsiella pneumoniae [33],1.7
C[C@]1(Cn2ccnn2)[C@H](C(=O)O)N2C(=O)C[C@H]2S1(=O)=O [TAZOBACTAM],Ki,[30],53 µM
same,fold change (FC),Klebsiella pneumoniae [31],2.2
same,Ki,[32],174 µM
same,fold change (FC),Klebsiella pneumoniae [33],1.7
B1,Km,[34],19 µM
same,kcat,[34],19 s⁻¹
same,Km,[35],207 µM
same,kcat,[35],142 s⁻¹
same,Km,[36],14 µM
same,kcat,[36],44 s⁻¹
same,Km,[37],6 µM
same,kcat,[37],52 s⁻¹
same,Km,[38],15 µM
same,kcat,[38],51 s⁻¹
same,kcat/Km,[39],1e+06 M⁻¹ s⁻¹
same,kcat/Km,[40],700000 M⁻¹ s⁻¹
same,kcat/Km,[41],3.1e+06 M⁻¹ s⁻¹
same,kcat/Km,[42],8.7e+06 M⁻¹ s⁻¹
same,kcat/Km,[43],3.4e+06 M⁻¹ s⁻¹
